From ChEMBL document CHEMBL1123895, “Synthesis and anti-HIV activity of various 2'- and 3'-substituted 2',3'-dideoxyadenosines: a structure-activity analysis” (1987)

Tests used:
[1] = test system: MT4; test: (§1) Anti-HIV activity was determined as dose required to protect 50% of the HIV-infected MT-4 cells against destruction; format: functional, Homo sapiens; settings: read-out: ED50 (the source's name)
Summary of the method: (§2)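 MT-4 cells infected with HIV at 10 CCID50 per well, incubated 5 days with a range of compound concentrations. Viable cells counted in a blood cell counting chamber after trypan blue staining.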

[2] = test system: MT4; test: Cytotoxicity was determined as the dose required to reduce the viability of uninfected MT-4 cells by 50%; format: functional; settings: Homo sapiens, read-out: CD50 (the source's name)
Summary of the method: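 Mock-infected MT-4 cells incubated 5 days with a range of compound concentrations. Viable cells counted in a blood cell counting chamber after trypan blue staining.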

[3] = Selectivity ratio CD50 to ED50; format: functional
Summary of the method: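 Ratio of CD50 to ED50. CD50 is from uninfected MT-4 cells and ED50 from MT-4 cells infected with HIV at 10 CCID50 per well. Both are read after 5 days with compound by trypan blue viable cell counting in a blood cell counting chamber.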

[4] = test system: MT4; test: as §1; format: functional; settings: Homo sapiens, read-out: ED50 (the source's name); summary of the method: as §2

| SMILES | EC50 ([1]; Homo sapiens, MT4) [µM] | CC50 [2] [µM] | Ratio [3] | EC50 [1] [µM] | EC50 [4] [µM] |
| --- | --- | --- | --- | --- | --- |
| Nc1ncnc2c1ncn2[C@H]1CC[C@@H](CO)O1 | 6.2 | 889 | 148 |  |  |
| Nc1ncnc2c1ncn2[C@H]1C=C[C@@H](CO)O1 | > 25 | 34 | < 1.2 |  |  |
| Cc1cn([C@H]2C[C@H](N=[N+]=[N-])[C@@H](CO)O2)c(=O)[nH]c1=O [ZIDOVUDINE] | 0.006 | 4 | 666 |  |  |
| Nc1ncnc2c1ncn2[C@@H]1O[C@H](CO)C[C@@H]1F [LODENOSINE] | 35 | > 625 | > 18 |  |  |
| Nc1ncnc2c1ncn2[C@H]1C[C@H](F)[C@@H](CO)O1 (stereo in doubt; 12) [listing 1 of 2 here] |  |  | 11.1 |  |  |
| Nc1ncnc2c1ncn2[C@H]1C[C@H](F)[C@@H](CO)O1 (stereo in doubt; 13) [listing 1 of 2 here] |  |  | > 2.8 |  |  |
| [N-]=[N+]=N[C@H]1C[C@@H](CO)O[C@H]1n1cnc2c(N)ncnc21 | 55 | 625 | 11.4 |  |  |
| Nc1ncnc2c1ncn2[C@H]1C[C@H](F)[C@@H](CO)O1 (stereo in doubt; 13) [listing 2 of 2 here] |  | > 625 |  | 221 |  |
| Nc1ncnc2c1ncn2[C@H]1C[C@H](F)[C@@H](CO)O1 (stereo in doubt; 12) [listing 2 of 2 here] |  |  |  | 50 |  |
| Nc1ncnc2c1ncn2[C@@H]1O[C@H](CO)C[C@H]1F |  | > 625 |  |  | > 625 |
| [N-]=[N+]=N[C@@H]1C[C@@H](CO)O[C@H]1n1cnc2c(N)ncnc21 |  | > 625 | > 2.9 |  | 215 |
